According to ChEMBL document CHEMBL3112403, “Design, synthesis and evaluation of second generation MurF inhibitors based on a cyanothiophene scaffold” (Eur J Med Chem, 2014):
Active and inactive are the calls of the source. No cut-off for these calls is given here.

Columns and labels:
Escherichia coli [1] = assay: Antibacterial activity against Escherichia coli ES100 harboring tolC deletion mutant assessed as growth inhibition by broth microdilution method; type: functional
In short: (§1)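 MIC by broth microdilution in Mueller-Hinton broth following CLSI guidelines. ES100 is the tolC derivative of AB734, and SM1411 is the acrAB derivative of 1411; both are efflux-deficient E. coli strains. Growth inhibition was read as the minimum inhibitory concentration.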

Escherichia coli [2] = assay: Antibacterial activity against Escherichia coli SM1411 harboring acrAB deletion mutant assessed as growth inhibition by broth microdilution method; type: functional; in short: as §1
Escherichia coli [3] = assay: Antibacterial activity against Escherichia coli AB734 assessed as growth inhibition by broth microdilution method in presence of polymyxin B nonapeptide; type: functional
In short: (§2)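 Broth microdilution MIC in Mueller-Hinton broth per CLSI, run with 4 µg/mL polymyxin B nonapeptide to permeabilize the outer membrane.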

Escherichia coli [4] = assay: Antibacterial activity against Escherichia coli AB734 assessed as growth inhibition by broth microdilution method; type: functional
In short: (§3)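 MICs by broth microdilution in Mueller-Hinton broth following CLSI guidelines.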

Escherichia coli [5] = assay: Antibacterial activity against Escherichia coli 1411 assessed as growth inhibition by broth microdilution method in presence of polymyxin B nonapeptide; type: functional; in short: as §2
Escherichia coli [6] = assay: Antibacterial activity against Escherichia coli 1411 assessed as growth inhibition by broth microdilution method; type: functional; in short: as §3
Staphylococcus aureus [7] = assay: Antibacterial activity against Staphylococcus aureus SH1000 assessed as growth inhibition by broth microdilution method; type: functional; in short: as §3
[8] = molecular target: T1, UDP-N-acetylmuramoyl-tripeptide--D-alanyl-D-alanine ligase (Streptococcus pneumoniae) (UniProt Q9ZHC3); assay: Inhibition of Streptococcus pneumoniae MurF ligase using D-Ala-D-Ala as substrate assessed as residual activity at 250 uM after 15 mins by malachite green assay
T1 sequence (whole entry): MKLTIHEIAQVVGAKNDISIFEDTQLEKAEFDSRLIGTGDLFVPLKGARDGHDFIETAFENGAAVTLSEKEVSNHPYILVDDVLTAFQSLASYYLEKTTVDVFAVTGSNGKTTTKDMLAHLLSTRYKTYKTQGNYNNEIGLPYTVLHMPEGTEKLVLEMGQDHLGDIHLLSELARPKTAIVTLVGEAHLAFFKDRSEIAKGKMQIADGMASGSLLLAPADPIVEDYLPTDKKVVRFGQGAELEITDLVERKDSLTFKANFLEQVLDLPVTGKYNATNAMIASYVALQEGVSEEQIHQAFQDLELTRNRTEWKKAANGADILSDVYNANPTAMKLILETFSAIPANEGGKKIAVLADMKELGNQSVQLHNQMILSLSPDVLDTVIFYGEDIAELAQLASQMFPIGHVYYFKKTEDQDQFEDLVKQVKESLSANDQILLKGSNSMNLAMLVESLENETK
In short: (§4)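 Purified S. pneumoniae MurF in 50 mM Hepes pH 8.0 with 50 mM MgCl2, 0.005% Triton X-114, 100 µM D-Ala-D-Ala, 50 µM UMtri-L-Lys and 250 µM ATP, with 5% DMSO final. After 15 min at 37 °C, Biomol reagent was added and absorbance read at 650 nm, in duplicate. RA was taken against a 5% DMSO control. IC50 was the 50% RA point from seven concentrations.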

Escherichia coli [9] = assay: Inhibition of […] MurF ligase using D-Ala-D-Ala as substrate assessed as residual activity at 250 uM after 15 mins by malachite green assay
In short: (§5)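 After 15 min at 37 °C, Biomol reagent was added and phosphate read at 650 nm, in duplicate. RA was taken relative to a 5% DMSO control. IC50 was taken as the concentration giving 50% RA, from seven concentrations.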

Staphylococcus aureus [10] = assay: Antibacterial activity against Staphylococcus aureus SH1000 assessed as decrease in membrane integrity at 4 times MIC by BacLight assay; type: functional, organism-based
In short: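 Membrane damage was measured with the BacLight assay in cells exposed to compound at 4 × MIC and compared with a drug-free control.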

[11] = molecular target: T2, UDP-N-acetylmuramoyl-tripeptide--D-alanyl-D-alanine ligase (Streptococcus pneumoniae, UniProt Q9ZHC3); assay: Inhibition of Streptococcus pneumoniae MurF ligase using D-Ala-D-Ala as substrate after 15 mins by malachite green assay; in short: as §4
T2 sequence (Q9ZHC3 whole entry): T1 sequence (whole entry)

[12] = Inhibition of Escherichia coli MurF ligase using D-Ala-D-Ala as substrate after 15 mins by malachite green assay; in short: as §5
[13] = molecular target: T1, UDP-N-acetylmuramoyl-tripeptide--D-alanyl-D-alanine ligase (Streptococcus pneumoniae); assay: Inhibition of Streptococcus pneumoniae MurF ligase using D-Ala-D-Ala as substrate assessed as residual activity at 100 uM after 15 mins by malachite green assay; in short: as §4
Escherichia coli [14] = assay: Inhibition of […] MurF ligase using D-Ala-D-Ala as substrate assessed as residual activity at 100 uM after 15 mins by malachite green assay; in short: as §5

| SMILES | MIC (Escherichia coli [1]) [µg/mL] | MIC (Escherichia coli [2]) [µg/mL] | MIC (Escherichia coli [3]) [µg/mL] | MIC (Escherichia coli [4]) [µg/mL] | MIC (Escherichia coli [5]) [µg/mL] | MIC (Escherichia coli [6]) [µg/mL] | MIC (Staphylococcus aureus [7]) [µg/mL] | Activity [8] [%] | Activity (Escherichia coli [9]) [%] | Activity (Staphylococcus aureus [10]) | IC50 [11] [µM] | IC50 [12] [µM] | Activity [13] [%] | Activity (Escherichia coli [14]) [%] |
| --- | --- | --- | --- | --- | --- | --- | --- | --- | --- | --- | --- | --- | --- | --- |
| N#Cc1ccc(CN2CCc3c(sc(NC(=O)c4cc(OCCNC(=O)C(F)(F)F)ccc4Cl)c3C#N)C2)cc1 | > 256 | > 256 | > 256 | > 256 | > 256 | > 256 | > 256 | 55 | 45 |  |  |  |  |  |
| COC(=O)c1ccc(CN2CCc3c(sc(NC(=O)c4cc(OCCNC(=N)N)ccc4Cl)c3C#N)C2)cc1.Cl | 8 | 16 | 32 | 64 | 32 | 64 | 8 |  |  | inactive | 37 | 80 |  |  |
| CC(=O)Oc1ccc(C2CCc3c(sc(NC(=O)c4cc(OCCNC(=O)C(F)(F)F)ccc4Cl)c3C#N)C2)cc1 (configuration not stated) |  |  |  |  |  |  |  | 98 | 101 |  |  |  |  |  |
| N#Cc1c(NC(=O)c2cccc(OCc3ccc(Cl)cc3)c2)sc2c1CCCC2 |  |  |  |  |  |  |  |  |  |  |  |  | 102 | 97 |
| N#Cc1c(NC(=O)c2cccc(OCCN)c2)sc2c1CCCC2 |  |  |  |  |  |  |  |  |  |  |  |  | 98 | 93 |
| N#Cc1ccc(COc2ccc(Cl)c(C(=O)Nc3sc4c(c3C#N)CCCC4)c2)cc1 |  |  |  |  |  |  |  |  |  |  |  |  | 102 | 97 |
| N#Cc1c(NC(=O)c2cc(OCc3ccccc3)ccc2Cl)sc2c1CCCC2 |  |  |  |  |  |  |  |  |  |  |  |  | 81 | 82 |
| N#Cc1c(NC(=O)c2cc(OCCNC(=N)N)ccc2Cl)sc2c1CCC(c1ccc(O)cc1)C2 (configuration not stated) |  |  |  |  |  |  |  |  |  | inactive |  |  |  |  |
| COC(=O)c1ccc(CN2CCc3c(sc(NC(=O)c4cc(OCCNC(=O)C(F)(F)F)ccc4Cl)c3C#N)C2)cc1 | > 256 | > 256 | > 256 | > 256 | > 256 | > 256 | > 256 | 55 |  |  |  | 255 |  |  |
| N#Cc1c(NC(=O)c2cc(OCCNC(=O)C(F)(F)F)ccc2Cl)sc2c1CCN(Cc1cccc(O)c1)C2 | > 256 | > 256 | > 256 | > 256 | > 256 | > 256 | > 256 | 71 | 56 |  |  |  |  |  |
| N#Cc1c(NC(=O)c2cc(OCCNC(=O)C(F)(F)F)ccc2Cl)sc2c1CCNC2.O=C(O)C(F)(F)F | > 256 | > 256 | > 256 | > 256 | > 256 | > 256 | > 256 | 99 | 91 |  |  |  |  |  |
| Cl.N#Cc1c(NC(=O)c2cc(OCCNC(=N)N)ccc2Cl)sc2c1CCN(Cc1ccccc1)C2 | 8 | 32 | 16 | 32 | 16 | 32 | 8 |  |  | inactive | 55 | 57 |  |  |
| COc1ccc(CN2CCc3c(sc(NC(=O)c4cc(OCCN)ccc4Cl)c3C#N)C2)cc1 | 32 | 64 | 64 | 128 | 64 | 128 | 128 |  |  | inactive | 125 | 73 |  |  |
| N#Cc1c(NC(=O)c2cccc(OCC3CCCC3)c2)sc2c1CCCC2 |  |  |  |  |  |  |  |  |  |  |  |  | 81 | 99 |
| Cl.N#Cc1ccc(CN2CCc3c(sc(NC(=O)c4cc(OCCNC(=N)N)ccc4Cl)c3C#N)C2)cc1 | 16 | 16 | 32 | 256 | 32 | 128 | 16 |  |  | inactive | 61 | 66 |  |  |
| N#Cc1c(NC(=O)c2cc(OCC(N)=O)ccc2Cl)sc2c1CCCC2 |  |  |  |  |  |  |  | 87 | 74 |  |  |  |  |  |
| N#Cc1c(NC(=O)c2cccc(OCCCN)c2)sc2c1CCCC2 |  |  |  |  |  |  |  | 53 | 75 |  |  |  |  |  |
| N#Cc1c(NC(=O)c2cccc(OCn3cccn3)c2)sc2c1CCCC2 |  |  |  |  |  |  |  |  |  |  |  |  | 89 | 85 |
| CC(C)(C)OC(=O)N1CCc2c(sc(NC(=O)c3cc(OCCNC(=O)C(F)(F)F)ccc3Cl)c2C#N)C1 | > 256 | > 256 | > 256 | > 256 | > 256 | > 256 | > 256 | 96 | 102 |  |  |  |  |  |
| COc1ccc(CN2CCc3c(sc(NC(=O)c4cc(OCCNC(=O)C(F)(F)F)ccc4Cl)c3C#N)C2)cc1 | > 256 | > 256 | > 256 | > 256 | > 256 | > 256 | > 256 |  | 81 |  | 154 |  |  |  |
| N#Cc1c(NC(=O)c2cc(OCCN)ccc2Cl)sc2c1CCNC2 | > 256 | > 256 | > 256 | > 256 | > 256 | > 256 | > 256 | 85 | 65 |  |  |  |  |  |
